The text below walks through data of ChEMBL document CHEMBL3351814, “Discovery of selective hexapeptide agonists to human neuromedin U receptors types 1 and 2” (J Med Chem, 2014).

In assay [1] the target is T1, Neuromedin-U receptor 1 (Homo sapiens) (UniProt Q9HB89).
T1 sequence (whole entry): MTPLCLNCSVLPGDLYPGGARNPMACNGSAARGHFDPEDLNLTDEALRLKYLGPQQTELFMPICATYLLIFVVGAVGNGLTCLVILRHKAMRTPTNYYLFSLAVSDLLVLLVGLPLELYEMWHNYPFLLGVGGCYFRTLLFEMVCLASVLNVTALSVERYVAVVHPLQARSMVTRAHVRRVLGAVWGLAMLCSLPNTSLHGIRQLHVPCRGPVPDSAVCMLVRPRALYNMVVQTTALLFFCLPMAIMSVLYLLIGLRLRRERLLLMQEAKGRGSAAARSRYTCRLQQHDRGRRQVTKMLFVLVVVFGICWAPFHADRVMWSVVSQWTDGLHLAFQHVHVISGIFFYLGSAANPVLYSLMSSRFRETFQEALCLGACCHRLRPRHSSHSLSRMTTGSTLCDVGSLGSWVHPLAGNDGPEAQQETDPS
The experiment in a line: Agonist activity at human NMUR1 expressed in HEK293 cells at 1 to 100 nM by calcium mobilization assay relative to NMU. The format is functional, cell-based. An outline of the steps:
(§1)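 HEK293 cells transiently transfected with human NMUR1 or NMUR2 plasmid (FuGENE6), reseeded 18 h post-transfection at 4.0 × 10^4 cells/well on poly-D-lysine. After 18 h, loaded 40 min with 4 μM Fluo-4-AM in HBSS/HEPES/probenecid buffer pH 7.4 with 1% FCS, then washed. Peptides in buffer with 0.05% BSA and 0.001% Triton X-100. Maximal FLIPR signal expressed as % of hNMU at 1000 nM.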
On the technique in general: Calcium assays in cells follow changes in intracellular calcium, usually with a dye or a luminescent sensor.

A further assay addresses Neuromedin-U receptor 2 (Homo sapiens, UniProt Q9GZQ4). Description: Agonist activity at human NMUR2 expressed in HEK293 cells at 1 to 100 nM by calcium mobilization assay relative to NMU. The format is functional, cell-based. In outline: as §1

Calls of active or inactive are those of the source. The rule behind the calls is not given here. Where a SMILES comes first, the peptide text is derived from it. [ ]: non-standard residue; d: D form. The star is where a group is joined. Quinoline(6-carbonyl) = O=C(c1ccc2ncccc2c1)*; Propanoyl(3-(3-pyridyl)) = O=C(CCc1cccnc1)*; Acetyl(pyridin-2-yl) = O=C(Cc1ccccn1)*; 1Nal = N[C@@H](Cc1cccc2ccccc12)C(=O)O; Butanoyl(4-cHex) = O=C(CCCC1CCCCC1)*; Propanoyl(3-cHex) = O=C(CCC1CCCCC1)*; Acetyl(3-pyridyl) = O=C(Cc1cccnc1)*; Acetyl(4-pyridyl) = O=C(Cc1ccncc1)*; Butanoyl(4-Ph) = O=C(CCCc1ccccc1)*; Hydrocinnamoyl = O=C(CCc1ccccc1)*; Quinaldoyl = O=C(c1ccc2ccccc2n1)*; Tic = O=C(O)[C@@H]1Cc2ccccc2CN1; Cha = N[C@@H](CC1CCCCC1)C(=O)O; Agb = N=C(N)NCC[C@H](N)C(=O)O; Agp = N=C(N)NC[C@H](N)C(=O)O; Chg = N[C@H](C(=O)O)C1CCCCC1; Nle = CCCC[C@H](N)C(=O)O; Dab = NCC[C@H](N)C(=O)O; Nva = CCC[C@H](N)C(=O)O; Dap = NC[C@H](N)C(=O)O; PhAc = O=C(Cc1ccccc1)*; X1 = O=C(Cn1ccnc1)*

Sequence of Neuromedin-U receptor 2 (Q9GZQ4 whole entry): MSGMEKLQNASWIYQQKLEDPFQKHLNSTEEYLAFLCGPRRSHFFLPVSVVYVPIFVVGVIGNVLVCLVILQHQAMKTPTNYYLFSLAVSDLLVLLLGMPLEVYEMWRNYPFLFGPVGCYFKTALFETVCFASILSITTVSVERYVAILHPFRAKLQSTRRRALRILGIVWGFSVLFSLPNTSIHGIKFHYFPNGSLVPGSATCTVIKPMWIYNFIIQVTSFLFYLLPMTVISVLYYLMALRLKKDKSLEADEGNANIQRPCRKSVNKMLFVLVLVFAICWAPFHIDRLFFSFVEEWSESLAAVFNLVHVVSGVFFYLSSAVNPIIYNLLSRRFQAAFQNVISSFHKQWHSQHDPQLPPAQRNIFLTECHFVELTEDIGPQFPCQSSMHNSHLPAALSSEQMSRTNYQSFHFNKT

On to `CC(C)C[C@H](NC(=O)[C@@H]1Cc2ccccc2CN1)C(=O)N[C@@H](Cc1ccccc1)C(=O)N[C@@H](CCCNC(=N)N)C(=O)N1CCC[C@H]1C(=O)N[C@@H](CCCNC(=N)N)C(=O)N[C@@H](CC(N)=O)C(N)=O` (H-[Tic]LFRPRN-NH2), for which the result (in assay [1]; at Neuromedin-U receptor 2) was Active. For the compound `CC(C)C[C@H](NC(=O)CCc1ccccc1)C(=O)N[C@@H](Cc1ccccc1)C(=O)N[C@@H](CCCCN)C(=O)N1CCC[C@H]1C(=O)N[C@@H](CCCNC(=N)N)C(=O)N[C@@H](CC(N)=O)C(N)=O` (Hydrocinnamoyl-LFKPRN-NH2), the outcome on Neuromedin-U receptor 2 was inactive. For the compound `CC(C)C[C@H](NC(=O)CCc1ccccc1)C(=O)N[C@@H](Cc1ccccc1)C(=O)N[C@@H](CCCNC(=N)N)C(=O)N1CCC[C@H]1C(=O)N[C@@H](CCCNC(=N)N)C(=O)N[C@@H](C)C(N)=O` (Hydrocinnamoyl-LFRPRA-NH2), the outcome (in assay [1]; on Neuromedin-U receptor 2) was inactive. For the compound `CC(C)C[C@H](NC(=O)CCc1ccccc1)C(=O)N[C@@H](Cc1ccccc1)C(=O)N[C@@H](CCCNC(=N)N)C(=O)N1CCC[C@H]1C(=O)N[C@@H](CCCNC(=N)N)C(=O)N[C@@H](CC(=O)O)C(N)=O` (Hydrocinnamoyl-LFRPRD-NH2), the result (in assay [1]; at Neuromedin-U receptor 2) was inactive. Consider `CC(C)C[C@H](NC(=O)CCc1ccccc1)C(=O)N[C@@H](Cc1ccccc1)C(=O)N[C@@H](CCNC(=N)N)C(=O)N1CCC[C@H]1C(=O)N[C@@H](CCCNC(=N)N)C(=O)N[C@@H](CC(N)=O)C(N)=O` (Hydrocinnamoyl-LF[Agb]PRN-NH2), for which the result at Neuromedin-U receptor 2 was Active.

As to `CC(C)C[C@H](NC(=O)CCc1ccccc1)C(=O)N[C@@H](Cc1ccccc1)C(=O)N[C@@H](CNC(=N)N)C(=O)N1CCC[C@H]1C(=O)N[C@@H](CCCNC(=N)N)C(=O)N[C@@H](CC(N)=O)C(N)=O` (Hydrocinnamoyl-LF[Agp]PRN-NH2), on Neuromedin-U receptor 2, the outcome was Active. Same read-out and setting: next, `CC(C)C[C@H](NC(=O)CCc1ccccc1)C(=O)N[C@@H](Cc1ccccc1)C(=O)N[C@@H](CCN)C(=O)N1CCC[C@H]1C(=O)N[C@@H](CCCNC(=N)N)C(=O)N[C@@H](CC(N)=O)C(N)=O` (Hydrocinnamoyl-LF[Dab]PRN-NH2): “Active”. The same measure, in the same setting: next, `CC(C)C[C@H](NC(=O)CCc1ccccc1)C(=O)N[C@@H](Cc1ccccc1)C(=O)N[C@@H](CN)C(=O)N1CCC[C@H]1C(=O)N[C@@H](CCCNC(=N)N)C(=O)N[C@@H](CC(N)=O)C(N)=O` (Hydrocinnamoyl-LF[Dap]PRN-NH2): “Active”; `CC(C)C[C@H](NC(=O)CCc1ccccc1)C(=O)N[C@@H](CC1CCCCC1)C(=O)N[C@@H](CCCNC(=N)N)C(=O)N1CCC[C@H]1C(=O)N[C@@H](CCCNC(=N)N)C(=O)N[C@@H](CC(N)=O)C(N)=O` (Hydrocinnamoyl-L[Cha]RPRN-NH2): “Active”. On to `CC(C)C[C@H](NC(=O)Cc1ccccc1)C(=O)N[C@@H](Cc1ccccc1)C(=O)N[C@@H](CCCNC(=N)N)C(=O)N1CCC[C@H]1C(=O)N[C@@H](CCCNC(=N)N)C(=O)N[C@@H](CC(N)=O)C(N)=O` (PhAc-LFRPRN-NH2), for which the outcome in assay [1] was Active.

Regarding `N=C(N)NCCC[C@H](NC(=O)[C@@H]1CCCN1C(=O)[C@H](CCCNC(=N)N)NC(=O)[C@H](Cc1ccccc1)NC(=O)[C@H](Cc1ccccc1)NC(=O)c1ccc2ccccc2n1)C(=O)N[C@@H](CC(N)=O)C(N)=O` (Quinaldoyl-FFRPRN-NH2), the outcome in assay [1] was inactive.

Turning to `N=C(N)NCCC[C@H](NC(=O)[C@@H]1CCCN1C(=O)[C@H](CCCNC(=N)N)NC(=O)[C@H](Cc1ccccc1)NC(=O)[C@H](Cc1ccccc1)NC(=O)Cn1ccnc1)C(=O)N[C@@H](CC(N)=O)C(N)=O` (X1-FFRPRN-NH2), the result in assay [1] was Active. Still for that read-out and setting: next, `N=C(N)NCCC[C@H](NC(=O)[C@@H]1CCCN1C(=O)[C@H](CCCNC(=N)N)NC(=O)[C@H](Cc1ccccc1)NC(=O)[C@H](Cc1ccccc1)NC(=O)Cc1cccnc1)C(=O)N[C@@H](CC(N)=O)C(N)=O` ({Acetyl(3-pyridyl)}-FFRPRN-NH2): “Active”; `N=C(N)NCCC[C@H](NC(=O)[C@@H]1CCCN1C(=O)[C@H](CCCNC(=N)N)NC(=O)[C@H](Cc1ccccc1)NC(=O)[C@H](Cc1ccccc1)NC(=O)Cc1ccncc1)C(=O)N[C@@H](CC(N)=O)C(N)=O` ({Acetyl(4-pyridyl)}-FFRPRN-NH2): “Active”. On the same count and under the same terms, next, `N=C(N)NCCC[C@H](NC(=O)[C@@H]1CCCN1C(=O)[C@H](CCCNC(=N)N)NC(=O)[C@H](Cc1ccccc1)NC(=O)[C@H](Cc1ccccc1)NC(=O)Cc1ccccn1)C(=O)N[C@@H](CC(N)=O)C(N)=O` ({Acetyl(pyridin-2-yl)}-FFRPRN-NH2): “Active”.

As for `CC(C)C[C@H](NC(=O)CCCc1ccccc1)C(=O)N[C@@H](Cc1ccccc1)C(=O)N[C@@H](CCCNC(=N)N)C(=O)N1CCC[C@H]1C(=O)N[C@@H](CCCNC(=N)N)C(=O)N[C@@H](CC(N)=O)C(N)=O` ({Butanoyl(4-Ph)}-LFRPRN-NH2), the result at Neuromedin-U receptor 2 was Active. Still for that read-out and setting: next, `CC(C)C[C@H](NC(=O)CCCC1CCCCC1)C(=O)N[C@@H](Cc1ccccc1)C(=O)N[C@@H](CCCNC(=N)N)C(=O)N1CCC[C@H]1C(=O)N[C@@H](CCCNC(=N)N)C(=O)N[C@@H](CC(N)=O)C(N)=O` ({Butanoyl(4-cHex)}-LFRPRN-NH2): “Active”.

As for `N=C(N)NCCC[C@H](NC(=O)[C@@H]1CCCN1C(=O)[C@H](CCCNC(=N)N)NC(=O)[C@H](Cc1ccccc1)NC(=O)[C@H](Cc1ccccc1)NC(=O)CCc1cccnc1)C(=O)N[C@@H](CC(N)=O)C(N)=O` ({Propanoyl(3-(3-pyridyl))}-FFRPRN-NH2), in assay [1], the outcome was Active. With `CC(C)C[C@H](NC(=O)CCc1cccnc1)C(=O)N[C@@H](Cc1ccccc1)C(=O)N[C@@H](CCCNC(=N)N)C(=O)N1CCC[C@H]1C(=O)N[C@@H](CCCNC(=N)N)C(=O)N[C@@H](CC(N)=O)C(N)=O` ({Propanoyl(3-(3-pyridyl))}-LFRPRN-NH2), the outcome in assay [1] was Active. The same measure, in the same setting: next, `N=C(N)NCCC[C@H](NC(=O)[C@@H]1CCCN1C(=O)[C@H](CCCNC(=N)N)NC(=O)[C@H](Cc1ccccc1)NC(=O)[C@H](Cc1c[nH]c2ccccc12)NC(=O)CCc1cccnc1)C(=O)N[C@@H](CC(N)=O)C(N)=O` ({Propanoyl(3-(3-pyridyl))}-WFRPRN-NH2): “Active”; `N=C(N)NCCC[C@H](NC(=O)[C@@H]1CCCN1C(=O)[C@H](CCCNC(=N)N)NC(=O)[C@H](Cc1ccccc1)NC(=O)[C@H](Cc1cccc2ccccc12)NC(=O)CCc1cccnc1)C(=O)N[C@@H](CC(N)=O)C(N)=O` ({Propanoyl(3-(3-pyridyl))}-[1Nal]FRPRN-NH2): “Active”.

Regarding `CC(C)C[C@H](NC(=O)CCC1CCCCC1)C(=O)N[C@@H](Cc1ccccc1)C(=O)N[C@@H](CCCNC(=N)N)C(=O)N1CCC[C@H]1C(=O)N[C@@H](CCCNC(=N)N)C(=O)N[C@@H](CC(N)=O)C(N)=O` ({Propanoyl(3-cHex)}-LFRPRN-NH2), the result at Neuromedin-U receptor 2 was Active. On the same count and under the same terms, next, `CC[C@H](C)[C@H](NC(=O)[C@H](CC(C)C)NC(=O)CCC1CCCCC1)C(=O)N[C@@H](CN)C(=O)N1CCC[C@H]1C(=O)N[C@@H](CCCNC(=N)N)C(=O)N[C@@H](CC(N)=O)C(N)=O` ({Propanoyl(3-cHex)}-LI[Dap]PRN-NH2): “Active”; `CC(C)C[C@H](NC(=O)CCC1CCCCC1)C(=O)N[C@@H](CC1CCCCC1)C(=O)N[C@@H](CCCNC(=N)N)C(=O)N1CCC[C@H]1C(=O)N[C@@H](CCCNC(=N)N)C(=O)N[C@@H](CC(N)=O)C(N)=O` ({Propanoyl(3-cHex)}-L[Cha]RPRN-NH2): “Active”.

Regarding `CC(C)C[C@H](NC(=O)CCC1CCCCC1)C(=O)N[C@@H](CC1CCCCC1)C(=O)N[C@@H](CN)C(=O)N1CCC[C@H]1C(=O)N[C@@H](CCCNC(=N)N)C(=O)N[C@@H](CC(N)=O)C(N)=O` ({Propanoyl(3-cHex)}-L[Cha][Dap]PRN-NH2), at Neuromedin-U receptor 2, the result was Active. On the same count and under the same terms, next, `CC(C)C[C@H](NC(=O)CCC1CCCCC1)C(=O)N[C@H](C(=O)N[C@@H](CN)C(=O)N1CCC[C@H]1C(=O)N[C@@H](CCCNC(=N)N)C(=O)N[C@@H](CC(N)=O)C(N)=O)C1CCCCC1` ({Propanoyl(3-cHex)}-L[Chg][Dap]PRN-NH2): “Active”; `CCCC[C@H](NC(=O)[C@H](CC(C)C)NC(=O)CCC1CCCCC1)C(=O)N[C@@H](CN)C(=O)N1CCC[C@H]1C(=O)N[C@@H](CCCNC(=N)N)C(=O)N[C@@H](CC(N)=O)C(N)=O` ({Propanoyl(3-cHex)}-L[Nle][Dap]PRN-NH2): “Active”; `CCC[C@H](NC(=O)[C@H](CC(C)C)NC(=O)CCC1CCCCC1)C(=O)N[C@@H](CN)C(=O)N1CCC[C@H]1C(=O)N[C@@H](CCCNC(=N)N)C(=O)N[C@@H](CC(N)=O)C(N)=O` ({Propanoyl(3-cHex)}-L[Nva][Dap]PRN-NH2): “Active”. Regarding `N=C(N)NCCC[C@H](NC(=O)[C@@H]1CCCN1C(=O)[C@H](CCCNC(=N)N)NC(=O)[C@H](Cc1ccccc1)NC(=O)[C@H](Cc1ccccc1)NC(=O)c1ccc2ncccc2c1)C(=O)N[C@@H](CC(N)=O)C(N)=O` ({Quinoline(6-carbonyl)}-FFRPRN-NH2), in assay [1], the outcome was inactive.
